Article PMC2266610 (The Journal of General Physiology, 2005)
Entries after “also recorded” stand apart in the source; their conditions may differ.

Target: T1, homomeric (CNGA1) rod CNG channel (Bos taurus, UniProt Q00194)
T1 sequence (Q00194 1-690): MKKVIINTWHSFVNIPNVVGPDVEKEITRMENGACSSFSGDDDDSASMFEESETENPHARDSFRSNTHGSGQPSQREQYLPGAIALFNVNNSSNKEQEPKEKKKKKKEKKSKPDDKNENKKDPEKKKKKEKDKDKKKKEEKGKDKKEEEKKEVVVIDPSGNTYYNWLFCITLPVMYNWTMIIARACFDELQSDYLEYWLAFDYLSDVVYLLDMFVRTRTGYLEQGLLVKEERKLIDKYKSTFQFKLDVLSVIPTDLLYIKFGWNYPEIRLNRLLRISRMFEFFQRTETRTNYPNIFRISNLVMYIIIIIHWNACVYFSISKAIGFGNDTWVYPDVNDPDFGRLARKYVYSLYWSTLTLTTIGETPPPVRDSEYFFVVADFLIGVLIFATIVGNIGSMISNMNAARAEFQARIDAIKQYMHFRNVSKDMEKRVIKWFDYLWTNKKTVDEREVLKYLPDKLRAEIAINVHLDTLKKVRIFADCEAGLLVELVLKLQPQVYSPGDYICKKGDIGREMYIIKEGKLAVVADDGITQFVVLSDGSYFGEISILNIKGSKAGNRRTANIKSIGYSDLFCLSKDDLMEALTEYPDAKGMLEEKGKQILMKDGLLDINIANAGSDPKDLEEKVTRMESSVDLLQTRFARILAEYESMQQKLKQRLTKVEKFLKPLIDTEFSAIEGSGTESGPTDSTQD
Type: biochemical, bovine
Conditions: saturating (2 mM) cGMP; for Inhibitory potency: result in words
Summary of the method: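 CNGA1 cRNA was injected into Xenopus oocytes (16°C, 3–12 d). Inside-out patches at room temperature were held in low-divalent Na solution (pH 7.2), with 2 mM cGMP intracellular and niflumic acid extracellular. Retinoid from ethanol stocks was mixed into the bath under dim light after phosphatase-driven affinity shifts finished. Current at +100 mV was taken at ~1 h steady state, leak-subtracted, normalized to pre-drug current, and Hill-fitted.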

Row | Inhibitory potency | Structure (SMILES) | Inhibition of current at 400 nM retinoid (400 nM, after 1 h, representative patch) | Inhibition of current at 10 μM retinoid (10 μM, after 1 h)
1 | No inhibition | CC1=C(/C=C/C(C)=C/C=C/C(C)=C/C(=O)O)C(C)(C)CCC1 [RA, all-trans-retinoic acid] | did not inhibit; also recorded: no inhibition | 
2 | No inhibition | CC(=O)/C=C/C1=C(C)CCCC1(C)C [β-ionone] |  | unable to inhibit; also recorded: no change in current
